Drawing on ChEMBL document CHEMBL1143590, “Synthesis and monoamine transporter binding properties of 3beta-(3',4'-disubstituted phenyl)tropane-2beta-carboxylic acid methyl esters” (J Med Chem, 2005), this text covers Ki and IC50 for twelve compounds.

The structures appear in SMILES notation.

Assay [1] can be described thus: Binding affinity towards norepinephrine transporter determined using [3H]nisoxetine as radioligand. The method in brief:
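Competition binding at the norepinephrine transporter against [³H]nisoxetine, present at 1.0 nM final concentration.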

Assay [2] can be described thus: Binding affinity towards serotonin transporter determined using [3H]paroxetine as radioligand. The method in brief: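 Serotonin transporter affinity from competition binding versus [³H]paroxetine at a final concentration of 0.2 nM.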
Assay [3] can be described thus: Binding affinity of compound towards dopamine transporter determined using [3H]WIN-35 428 as radioligand. The method in brief:
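Competition binding at the dopamine transporter; displacement of [³H]WIN 35,428 at 0.5 nM final concentration.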

Broadly, the Ki is a measure of affinity in units of concentration, obtained from inhibition or displacement. Read a high Ki as a looser hold on the target. A word on the IC50: it is the concentration at which inhibition is half-maximal. In the case of `COC(=O)[C@@H]1C2CC[C@H](C[C@@H]1c1ccccc1)N2C`, the results for the Ki in assay [1] and in assay [2] were 920 nM and 1060 nM, respectively. In assay [3], this compound showed an IC50 of 23 nM.
`COC(=O)C1C(c2ccc(Br)c(I)c2)CC2CCC1N2C` (stereo unspecified): the figures for the Ki in assay [1] and in assay [2] were 10.4 nM and 1.14 nM, respectively. In assay [3], this compound gave an IC50 of 0.21 nM.
As for `COC(=O)C1C(c2ccc(Br)c(Cl)c2)CC2CCC1N2C` (stereo unspecified), the figures for the Ki in assay [1] and in assay [2] were 1.31 nM and 0.94 nM, respectively. This compound returned an IC50 in assay [3] of 0.12 nM.
Take `COC(=O)C1C2CC[C@H](C[C@@H]1c1ccc(Cl)c(C)c1)N2C` (stereo partly specified): the values for the Ki in assay [1] and in assay [2] were 36.2 nM and 10.5 nM, respectively. In addition, in assay [3], the IC50 came to 0.82 nM.
For the compound `COC(=O)C1C2CC[C@H](C[C@@H]1c1ccc(I)c(Br)c1)N2C` (stereo partly specified), the Ki in assay [1] is 1.96 nM; in assay [2] it was 0.58 nM. Besides, in assay [3], the IC50 was 0.2 nM.
As for `COC(=O)C1C(c2ccc(Cl)c(Br)c2)CC2CCC1N2C` (stereo unspecified), the inhibition constant (Ki) in assay [1] turned out to be 7.24 nM; in assay [2], 0.78 nM. The compound also registered an IC50 in assay [3] of 0.42 nM.
Turning to `COC(=O)C1C(c2ccc(Cl)c(Cl)c2)CC2CCC1N2C` (stereo unspecified), the Ki in assay [1] was determined as 18 nM; in assay [2], 3.13 nM. In assay [3], this compound displayed an IC50 of 0.79 nM.
As to `COC(=O)C1C(c2ccc(Cl)c(I)c2)CC2CCC1N2C` (stereo unspecified), the figures for the Ki in assay [1] and in assay [2] were 15.1 nM and 1.39 nM, respectively. In assay [3], this compound yielded an IC50 of 0.41 nM.
For the compound `COC(=O)C1C(c2ccc(I)c(I)c2)CC2CCC1N2C` (stereo unspecified), the Ki in assay [1] was determined as 40.4 nM; in assay [2], 2 nM. Besides, the IC50 in assay [3] worked out at 0.98 nM.
In the case of `COC(=O)C1C(c2ccc(C)c(C)c2)CC2CCC1N2C` (stereo unspecified), the Ki in assay [1] stood at 107 nM; in assay [2], 9.88 nM. This compound also gave an IC50 in assay [3] of 0.43 nM.
As for `COC(=O)C1C2CC[C@H](C[C@@H]1c1ccc(I)c(Cl)c1)N2C` (stereo partly specified), the values for the Ki in assay [1] and in assay [2] were 1.26 nM and 1.04 nM, respectively. The IC50 in assay [3] is 0.26 nM.
As to `COC(=O)C1C(c2ccc(Br)c(Br)c2)CC2CCC1N2C` (stereo unspecified), the Ki was found to be 2.8 nM in assay [1] and 0.71 nM in assay [2]. Moreover, the IC50 in assay [3] worked out at 0.27 nM.
